This note sets out measurements from ChEMBL document CHEMBL1123736, “Dihydropyridazinone cardiotonics: synthesis and inotropic activity of 5'-(1,4,5,6-tetrahydro-6-oxo-3-pyridazinyl)spiro[cycloalkane- 1,3'-[3H]indol]-2'(1'H)-ones” (J Med Chem, 1987).

The target of assay [1] is Phosphodiesterase; PDE3 & PDE4. Nature of the assay: (§1) Inhibition of Sarcoplasmic Reticulum cAMP Phosphodiesterase from canine myocardium. In kind it is tissue-based, Canis lupus familiaris. In outline:
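PDE came from free sarcoplasmic reticulum vesicles (fraction E) of canine ventricles, stored at -80 °C. Two-step assay with 1 μM cAMP substrate, run 60 min at room temperature (22 ± 2 °C). Enzyme was added to hydrolyze less than 20% of the substrate.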

For assay [2], the system named is Canis familiaris. Nature of the assay: Increased heart rate in anesthetized dogs after intravenous administration. It counts as functional, Canis lupus familiaris.
Assay [3] concerns Canis familiaris. Description: Decreased mean arterial blood pressure in anesthetized dogs after intravenous administration. In kind it is functional, Canis lupus familiaris.
For assay [4], the system named is Canis familiaris. Description: Myocardial contractility in anesthetized dogs on intravenous administration. The settings on record: Canis lupus familiaris, Myocardium. It counts as functional. A digest of the protocol:
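Open-chest, pentobarbital-anesthetized dogs. Right ventricular contractility was measured with a Walton-Brodie strain-gauge arch sutured to the ventricle, baseline 50 g tension. Increasing iv doses via the femoral vein at 5-min intervals; peak responses recorded; vehicle controls given. ED50 by linear regression, mean ± SEM (n > 2) or mean ± range (n = 2).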

The target in assay [5] is Phosphodiesterase; PDE3 & PDE4. The description is as §1. In kind it is tissue-based, Canis lupus familiaris. In outline:
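PDE came from free sarcoplasmic reticulum vesicles (fraction E) of canine ventricles, stored at -80 °C. Two-step assay with 1 μM cAMP substrate, run 60 min at room temperature (22 ± 2 °C). Enzyme was added to hydrolyze less than 20% of the substrate. Inhibitors were dissolved in DMSO, with 2.5% v/v carryover. IC50 and 95% confidence limits were obtained by regression of the logit transformation.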
This is another data set of the same source.

`O=C1CCC(c2ccc3c(c2)C2(CCCC2)C(=O)N3)=NN1` returned an IC50 in assay [1] of 930 nM. For the same compound, in assay [2], the “Increase in HR” value was 14%. Also, in assay [3], the “Decrease in MAP” value is listed as 17%. In addition, in assay [4], the ED50 came out at 0.133 mg/kg.

For `O=C1CCC(c2ccc3c(c2)C2(CCC2)C(=O)N3)=NN1`, the IC50 in assay [1] was 290 nM. Moreover, the “Increase in HR” value in assay [2] is given as 13%. Besides, the “Decrease in MAP” value in assay [3] was 17%. This compound had an ED50 in assay [4] of 0.0348 mg/kg.

In assay [1], `CC1CC(=O)NN=C1c1ccc2c(c1)C1(CC1)C(=O)N2` (stereo not given) showed an IC50 of 13 nM. For the same compound, the “Increase in HR” value in assay [2] was determined as 17%. Besides, the “Decrease in MAP” value in assay [3] is 35%. In assay [4], this compound yielded an ED50 of 0.0015 mg/kg.

With `CC1CC(O)=NN=C1c1ccc(-n2ccnc2)cc1` (stereo not given) [CI-930], the 50% effect level in assay [4] (ED50) was put at a dose of 0.013 mg/kg.

On to `O=C1CCC(c2ccc(-n3ccnc3)cc2)=NN1` [IMAZODAN], for which it took a dose of 0.045 mg/kg to reach the 50% effect level in assay [4] (ED50).

Take `CC1(C)C(=O)Nc2ccc(C3=NNC(=O)CC3)cc21` [INDOLIDAN]: the IC50 in assay [1] was determined as 130 nM. Further, the Ki in assay [5] is 80 nM. In assay [2], the “Increase in HR” value is 11.8%. Besides, in assay [3], the “Decrease in MAP” value turned out to be 15.2%. In addition, in assay [4], the 50% effect level (ED50) was put at a dose of 0.0068 mg/kg.

In assay [4], `Cc1[nH]c(=O)c(C#N)cc1-c1ccncc1` [MILRINONE] gave an ED50 of 0.037 mg/kg.
